# In ChEMBL document CHEMBL3297739 (J Med Chem, 2014):
# Experiments:
# [1] = biological target: T1, Farnesyl pyrophosphate synthase (Homo sapiens, UniProt P14324); assay: Binding affinity to human FPPS by […] in absence of Mg2+ ions
# T1 sequence (P14324 whole entry): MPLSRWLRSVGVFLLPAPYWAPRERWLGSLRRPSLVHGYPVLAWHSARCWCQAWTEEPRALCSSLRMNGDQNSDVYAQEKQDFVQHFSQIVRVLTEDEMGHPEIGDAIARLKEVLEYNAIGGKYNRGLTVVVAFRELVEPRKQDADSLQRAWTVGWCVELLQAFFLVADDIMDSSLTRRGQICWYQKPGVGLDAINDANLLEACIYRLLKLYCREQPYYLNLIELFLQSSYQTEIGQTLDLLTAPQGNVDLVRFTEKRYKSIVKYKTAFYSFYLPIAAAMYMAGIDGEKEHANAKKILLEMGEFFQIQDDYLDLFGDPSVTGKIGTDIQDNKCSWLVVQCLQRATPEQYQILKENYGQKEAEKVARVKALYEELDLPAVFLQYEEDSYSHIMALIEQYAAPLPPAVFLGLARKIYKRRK
# Procedure, shortened: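 ITC at 30 °C. One 1 μL ligand injection was followed by 18 injections of 2 μL. Heats of dilution from control titrations were subtracted.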
# [2] = biological target: T1, Farnesyl pyrophosphate synthase; assay: Allosteric inhibition of human recombinant FPPS using GPP and [3H]IPP as substrate incubated with enzyme for 10 mins prior to substrate addition by liquid scintillation counting analysis
# [3] = Dissociation constant, pKa of P(O)O-OH group of compound; type: physicochemical
# [4] = biological target: T2, Farnesyl pyrophosphate synthase (Homo sapiens) (UniProt P14324); assay: Allosteric inhibition of human recombinant FPPS using GPP and [3H]IPP as substrate at 20 uM incubated with enzyme for 10 mins prior to substrate addition by liquid scintillation counting analysis
# T2 sequence (whole entry): T1 sequence (P14324 whole entry)
# [5] = Cytotoxicity against human SH-SY5Y cells assessed as LDH release after 48 hrs (reference value: 0%); type: cell-based
# Procedure, shortened: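 SH-SY5Y neuroblastoma cells were grown in serum for 5 days, then exposed to inhibitor (1–500 nM range). LDH activity in the medium was measured with a commercial kit. Values are % activity relative to untreated cells, which were set to 0%.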
structure (smiles),measurement,setting,value
Cc1ccc(-c2cc3c(NC(P(=O)(O)O)P(=O)(O)O)ncnc3s2)cc1,Kd,[1],56 µM
Cc1ccc(-c2cc3c(CCP(=O)(O)O)ncnc3s2)cc1,IC50,[2],26 µM
same,pKa,[3],7.7
Cc1ccc(-c2cc3c(NCC(=O)O)ncnc3s2)cc1,IC50,[2],> 20 µM
same,inhibition,[4],27%
O=P(O)(O)CCc1cccnc1,IC50,[2],> 800 µM
Cc1ccc(-c2cc3c(NCP(=O)(O)O)ncnc3s2)cc1,Kd,[1],9.2 µM
same,pKa,[3],6.8
O=P(O)(O)C(Nc1ncnc2sc(-c3ccc(OC4CC4)cc3)cc12)P(=O)(O)O,Activity,[5],-1%
O=P(O)(O)C(Nc1cncc(-c2ccc(OC3CC3)cc2)c1)P(=O)(O)O,Activity,[5],0%
Cc1ccc(-c2cc3c(NCCP(=O)(O)O)ncnc3s2)cc1,IC50,[2],> 20 µM
same,inhibition,[4],40%
O.O=P(O)(O)C(O)(Cn1ccnc1)P(=O)(O)O [ZOLEDRONIC ACID],Activity,[5],60%
O=C(O)Cn1c(C(=O)O)cc2ccc3ccccc3c21,Activity,[5],3%
O=P(O)(O)C(Cc1cccnc1)P(=O)(O)O,IC50,[2],0.033 µM
O=P(O)(O)C(O)(Cc1cccnc1)P(=O)(O)O [RISEDRONIC ACID],Activity,[5],60%
Cc1ccc(-c2cc3c(NC(c4ccccc4)P(=O)(O)O)ncnc3s2)cc1Cl (centres undefined),IC50,[2],1.2 µM
same,Activity,[5],-7%
Cc1ccc(-c2cc3c(NCP(=O)(O)O)ncnc3s2)cc1Cl,IC50,[2],3.3 µM
